High-throughput results from PubChem.
HSV augment: enhancers of HSV replication in host cells, fold increase, host cell viability; AID 1956, 2009; 220,000 compounds, 0.005% hits; HSV replication augmentation in cells; maximum fold increase; in the data active = maximum fold increase above about 1.5; inconclusive = no clear call, values can overlap the other calls; tested in PC3 cells
Dynein cargo inh: inhibitors of GR-EGFP nuclear translocation, primary screen, dynein cargo transport inhibitor project, imaging, high-content, 3617.4 mouse cells | test concentration mostly 20 µM; stimulated with dexamethasone, 1 µM; active compounds read low | z-score, hits read low | 220,000 compounds, 0.47% hits | AID 1381, 2008;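 active = plate z-score of nuclear minus cytoplasmic receptor signal below a set negative limit, without overly bright fluorescence or cell loss, cut at about -3.5 in these data, passing the limit was not always enough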;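 also: z-score of nuclear minus cytoplasmic ring GR-EGFP intensity difference per well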
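Buffer or medium: tet-free, stripped-serum medium; Also added: dexamethasone, 1.0 µM final; Technique: high-content fluorescence imaging after fixation; Times: 48 h induction, 1 h compound, 30 min dex at 37 °C; Read-out: per-cell GR-EGFP intensity, nucleus versus surrounding cytoplasmic ring, well-averaged.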
MT stabilizer: microtubule stabilizers in HeLa cells, primary screen, imaging, high-content imaging; % tubulin-high responders, % at 10 µM; HeLa tubulin immunostaining HCS, 24 h; share of cells brighter than vehicle mean+2SD; AID 2205, 2009; 200,000 compounds, 0.83% hits;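 active = plate Z-score above 3 for both tubulin-high and condensed-nucleus cell shares, with cell loss under 80%, at 10 µM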;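 also: anti alpha tubulin signal scored within the nucleus-defined area of each cell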
b-catenin transl: modulators of beta-catenin nuclear translocation, primary screen, imaging, HeLa cells, immunofluorescence, high-content; AID 1665, 2009; nuclear translocation activity, % at 5 µM; 190,000 compounds, 0.3% hits;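 active = nuclear translocation activity above 50% at 5 µM, with a well cell count of 50 or more; inconclusive = wells under 50 cells across six images, flagged as toxic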;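 also: per-cell ratio of nuclear to cytoplasmic median beta-catenin stain intensity; plate controls were DMSO negative control for no effect and GSK-3 inhibitor IX positive control for full effect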
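Read-out: Nuclear/cytoplasmic beta-catenin signal ratio, % activation | Assay system: Human HeLa cell line | Times: 24 h compound exposure at 37°C, 5% CO2 | Signal: Fluorescence imaging of beta-catenin antibody stain plus DAPI | Dosing: 5 µM primary, 0.02–20 µM confirmation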
Lmaj promast: Leishmania major promastigote growth inhibition, primary screen; 200,000 compounds, 9% hits; Leishmania major promastigotes, resazurin fluorescence viability; inhibition, % at 10 µM; in the data active = inhibition above about 50%;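 also: promastigotes grown with compound for 44 hours at 28 °C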
The depositor's hits bear a star; i = inactive; ? = inconclusive; · = no result shown. The list is not random: actives were taken first. Their share in the collection is about 8.9%.

SMILES	HSV augment	Dynein cargo inh	MT stabilizer	b-catenin transl	Lmaj promast
CCOc1ccc2oc(C(=O)NC3CCN(Cc4ccccc4)CC3)c(C)c2c1	i	-0.469	1.0	-0.3	82.6*
Clc1ccccc1CN1CCN(CCCc2ccccc2)CC1	i	0.598	2.0	1.5	92.8*
Fc1cccc(CSc2ccc3nnc(-c4cccnc4)n3n2)c1	i	-0.18	2.7	-0.1	30.6
O=[N+]([O-])c1cc(Cl)cc(/C=N\Nc2ccccn2)c1O	i	-0.109	1.3	1.7	98.0*
O=C(O)CCn1cc(/C=C\C(=O)c2ccc(Cl)cc2)c(-c2cccc(Br)c2)n1	i	-1.67	2.9	-1.4	-0.5
O=C(NCCCO)c1cc([N+](=O)[O-])cc2c1C=Cc1ccccc1O2	i	1.15	2.7	1.5	96.5*
CCN1C(=O)/C(=C/C=C2/Sc3ccc4ccccc4c3N2CCO)SC1=S	·	1.39	25.7	31.2	65.1*
O=C(Nc1ccc2nc3n(c(=O)c2c1)CCCC3)c1ccccc1[N+](=O)[O-]	i	-0.66	2.6	·	56.2*
COC(=O)c1cc(NC(=O)c2cccc(C(F)(F)F)c2)c(=O)oc1C	i	-1.08	1.5	-1.1	-3.7
S=C(c1ccc2c(c1)OCO2)N1CCCCCC1	i	-0.866	2.6	·	-6.2
C=CCNc1nc(Nc2ccc([N+](=O)[O-])cc2)nc(OC)n1	i	-0.513	1.2	-0.4	42.4
CCOC(=O)N1CCN(C(=O)CCc2ccc(S(=O)(=O)NCCc3ccccc3)cc2)CC1	i	1.06	2.3	-0.7	1.0
O=C1c2ccccc2C(=O)N1CC#CCN1CCN(C(c2ccccc2)c2ccccc2)CC1	i	0.335	3.1	-0.7	2.3
Cc1cccc(C(=O)Oc2ccccc2/C=N/NC(=O)c2ccc(NC(=O)C(C)(C)C)cc2)c1	i	1.21	4.2	-1.0	23.1
COc1ccc(CCNC(=O)c2cccs2)cc1OC	i	-0.932	5.3	-0.9	-9.9
COc1ccccc1NC(=O)c1ccc(NS(=O)(=O)c2ccc(F)c(F)c2F)cc1	i	0.454	2.8	-2.3	66.0*
COc1ccc(C)cc1S(=O)(=O)N(CC(=O)NCc1ccc(Cl)cc1)Cc1ccccc1	i	-0.791	1.2	·	98.9*
CC1(C)CC(/C=C/c2ccccc2)=Nc2ccccc2N1	i	-1.02	·	-0.5	·
Cc1ccc(/C=N/NC(=O)c2ccc3c(c2)OCCO3)s1	i	1.21	·	66.3*	·
O=C(c1cc(C(=O)NCCc2ccccc2)c(=O)n(CCc2ccccc2)c1)c1cc(Cl)ccc1O	i	-0.527	5.7	1.7	98.1*
Cn1cccc1/C=C1\SC(=Nc2ccccc2)NC1=O	i	0.782	·	85.6*	·
C=C(C)COc1ccc(-c2[nH]ncc2Oc2ccccc2OC)c(O)c1	i	0.391	3.6	5.1	54.0*
CC(=O)Nc1ccc(-c2csc(Nc3cccc(C)n3)n2)cc1	i	-0.254	3.2	-0.3	79.2*
COc1ccccc1NC(=O)COC(=O)c1ccc([N+](=O)[O-])s1	i	-0.312	3.5	2.0	9.2
O=C(O)/C=C/C(=O)N(Cc1ccccc1)Cc1ccco1	·	-0.0679	2.3	1.2	2.3
SMILES	HSV augment	Dynein cargo inh	MT stabilizer	b-catenin transl	Lmaj promast
Cc1cc(N2CCN(c3ccccc3Cl)CC2)n2cc(-c3ccccc3)nc2n1	i	-0.36	1.2	-0.3	48.9
CCN(CC)S(=O)(=O)c1cccc(NC(=O)/C=C/c2cccc([N+](=O)[O-])c2)c1	i	1.58	7.2	4.5	99.3*
COc1cccc(N=C2C(=O)N3CCCc4cccc2c43)c1	i	0.153	2.4	0.5	25.9
O=C(Nc1cccc(S(=O)(=O)N2CCCCC2)c1)Nc1ccc(Cl)cc1Cl	i	-0.266	2.5	0.2	59.9*
COc1cc(C)ccc1OCCCCN1CC(C)OC(C)C1 (centres undefined)	i	-0.271	1.0	-3.3	96.9*
Cc1ccc(-n2c(SCCN)nnc2-c2cccc(C)c2)cc1	i	-0.456	·	-1.2	·
COC(=O)c1cc(COC(=O)c2nc3nc(C)cc(C)n3n2)oc1C	i	1.72	3.6	-1.8	11.5
CCOC(=O)Nc1sc(C)nc1-c1ccccc1	i	-1.22	2.8	-5.2	-0.3
Cc1ccc(NC(=O)CC2Oc3ccc(C)cc3NC2=O)cc1 (centres undefined)	i	-0.425	3.3	·	-4.0
COC(=O)c1ccc(C(=O)OC)c(NC(=S)N2CCN(c3ccccc3)CC2)c1	i	1.54	2.2	0.1	-4.3
COC(=O)c1ccc(/C=C(\C#N)C(=O)NC(C)c2ccccc2)cc1 (centres undefined)	i	-0.64	4.8	-0.5	98.8*
Cc1cccc(N=c2c([N+](=O)[O-])nn(-c3ccc(Cl)cc3)n2O)c1	i	-0.932	0.1	-1.0	78.5*
Cc1sc(-c2ccncc2)nc1OC(=O)c1ccc(Cl)cc1	i	-0.724	3.2	-2.2	-2.4
CCN(CC)C(=O)c1sc2nc(-c3cccs3)cc(-c3cccs3)c2c1N	i	0.946	·	-3.7	·
Cc1ccc(CN(Cc2ccco2)C(=S)Nc2ccccc2C)cc1	i	-0.201	3.5	-4.9	-0.7
CN=c1scc(-c2cccs2)n1/N=C/c1ccccc1O	i	1.02	2.7	·	85.7*
CC1CC(C)CN(C(=S)Nc2ccc3nc4n(c(=O)c3c2)CCCCC4)C1 (centres undefined)	i	0.286	3.5	·	85.2*
O=C(NCCCn1ccnc1)Nc1ccc(Cl)cc1	i	0.956	4.7	0.3	53.3*
CC(C)CC(=O)Nc1nnc(SCC(=O)Nc2ccc3c(c2)OCO3)s1	i	0.287	5.0	-0.2	-3.2
Cn1c(=O)c2c(nc(CN3CCN(CCO)CC3)n2Cc2cccc3ccccc23)n(C)c1=O	i	2.83	5.1	4.1	99.3*
CCN(CC)C(=O)CSc1nc2c(sc(=S)n2CC)c(=O)n1-c1ccccc1	i	-0.883	1.2	·	59.5*
CCOc1ccc(/C=C/C(O)=C2/C(=O)N(C)C3(C)CC2c2ccccc2O3)cc1OC (centres undefined)	i	-2.9	14.8*	43.8	65.0*
O=C(CNC(=O)c1cccc(F)c1)N/N=C/c1ccc(O)c([N+](=O)[O-])c1	i	0.382	8.5	-2.1	46.3
CCN1CCN(C(=O)c2cnn3c(C(F)F)cc(-c4ccc(C)cc4)nc23)CC1	i	0.512	3.0	-5.0	98.3*
OC(COc1ccc(OCc2ccccc2)cc1)CN1CCCCC1 (centres undefined)	i	0.822	3.0	·	96.2*
COCC(C)n1c(SCC(=O)NC(=O)Nc2ccc3c(c2)OCCO3)nc2ccccc2c1=O (centres undefined)	i	-0.528	5.0	-2.5	85.3*
